# From article PMC7893792 (ACS Omega, 2021)
# What was measured:
# [1] = target: T1, hOAT1 (Homo sapiens, UniProt Q4U2R8); test: 6-CF uptake by hOAT1-expressing HEK293 cells; assay type: cell-based
# T1 sequence (Q4U2R8 1-563): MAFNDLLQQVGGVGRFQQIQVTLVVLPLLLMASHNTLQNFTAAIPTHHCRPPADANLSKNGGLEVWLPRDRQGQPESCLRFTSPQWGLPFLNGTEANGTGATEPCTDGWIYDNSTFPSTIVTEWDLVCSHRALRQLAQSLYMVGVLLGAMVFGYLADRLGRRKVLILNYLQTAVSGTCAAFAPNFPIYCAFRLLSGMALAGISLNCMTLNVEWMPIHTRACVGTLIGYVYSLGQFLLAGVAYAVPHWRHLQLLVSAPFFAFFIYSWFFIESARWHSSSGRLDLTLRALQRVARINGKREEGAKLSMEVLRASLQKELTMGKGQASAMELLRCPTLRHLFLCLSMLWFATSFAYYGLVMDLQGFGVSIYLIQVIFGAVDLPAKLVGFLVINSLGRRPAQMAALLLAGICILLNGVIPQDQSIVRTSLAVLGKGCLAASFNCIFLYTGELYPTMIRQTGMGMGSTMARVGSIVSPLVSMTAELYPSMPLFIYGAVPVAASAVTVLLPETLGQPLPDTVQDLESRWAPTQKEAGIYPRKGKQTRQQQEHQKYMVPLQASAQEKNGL
# [2] = target: T2, hOAT3 (Homo sapiens, UniProt Q8TCC7); test: 6-CF uptake by hOAT3-expressing HEK293 cells; assay type: cell-based; conditions: for inhibition at 100 µM: HEK293, pH 7.4, read-out: Inhibition of hOAT3-mediated 6-CF uptake
# T2 sequence (Q8TCC7 1-542): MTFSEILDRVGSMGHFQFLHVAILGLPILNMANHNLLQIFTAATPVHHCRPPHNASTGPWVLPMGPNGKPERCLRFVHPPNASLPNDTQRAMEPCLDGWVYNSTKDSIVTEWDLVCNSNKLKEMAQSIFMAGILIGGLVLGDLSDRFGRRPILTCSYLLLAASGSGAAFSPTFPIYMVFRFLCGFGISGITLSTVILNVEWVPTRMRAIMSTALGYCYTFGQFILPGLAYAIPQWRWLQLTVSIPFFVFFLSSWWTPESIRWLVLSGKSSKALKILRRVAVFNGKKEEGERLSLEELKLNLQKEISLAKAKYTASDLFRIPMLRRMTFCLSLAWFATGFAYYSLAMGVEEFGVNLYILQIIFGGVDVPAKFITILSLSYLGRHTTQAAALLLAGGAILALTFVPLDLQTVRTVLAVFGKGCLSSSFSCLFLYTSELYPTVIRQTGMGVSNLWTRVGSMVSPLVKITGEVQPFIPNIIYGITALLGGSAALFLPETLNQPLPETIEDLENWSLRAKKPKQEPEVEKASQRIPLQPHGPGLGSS
# Outline: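 After 10 min preincubation at 37 °C in Waymouth buffer pH 7.4, cells took up 1 μM 6-CF with test compound for 2 min, then ice-cold PBS wash, 1% SDS lysis, fluorescence. Vector uptake subtracted. Inhibition type: 6-CF 1–100 μM ± 0.1 mM test compound, Eadie–Hofstee plot; mean ± SE, n = 3–4.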
# [3] = target: T3, rOat1 (Rattus norvegicus, UniProt O35956); test: 6-CF uptake by rOat1-expressing HEK293 cells; assay type: cell-based
# T3 sequence (O35956 1-551): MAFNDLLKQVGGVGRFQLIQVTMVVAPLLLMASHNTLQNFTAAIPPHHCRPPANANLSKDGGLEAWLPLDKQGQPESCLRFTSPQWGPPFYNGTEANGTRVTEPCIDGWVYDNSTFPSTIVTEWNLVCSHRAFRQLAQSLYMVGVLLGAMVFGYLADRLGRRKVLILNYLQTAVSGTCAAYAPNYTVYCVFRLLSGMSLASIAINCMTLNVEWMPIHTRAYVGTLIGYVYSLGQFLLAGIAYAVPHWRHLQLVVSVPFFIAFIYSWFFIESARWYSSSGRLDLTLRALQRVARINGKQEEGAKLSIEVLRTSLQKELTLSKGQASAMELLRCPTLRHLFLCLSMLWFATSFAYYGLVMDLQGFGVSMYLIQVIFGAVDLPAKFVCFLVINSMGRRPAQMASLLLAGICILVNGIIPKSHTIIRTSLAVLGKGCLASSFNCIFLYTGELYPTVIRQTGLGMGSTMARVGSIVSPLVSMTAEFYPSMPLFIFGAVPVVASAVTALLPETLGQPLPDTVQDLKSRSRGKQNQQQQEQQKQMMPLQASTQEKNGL
# [4] = target: T4, rOat3 (Rattus norvegicus, UniProt Q9R1U7); test: 6-CF uptake by rOat3-expressing HEK293 cells; assay type: cell-based; conditions: for inhibition at 100 µM: HEK293, pH 7.4, read-out: Inhibition of rOat3-mediated 6-CF uptake
# T4 sequence (Q9R1U7 1-536): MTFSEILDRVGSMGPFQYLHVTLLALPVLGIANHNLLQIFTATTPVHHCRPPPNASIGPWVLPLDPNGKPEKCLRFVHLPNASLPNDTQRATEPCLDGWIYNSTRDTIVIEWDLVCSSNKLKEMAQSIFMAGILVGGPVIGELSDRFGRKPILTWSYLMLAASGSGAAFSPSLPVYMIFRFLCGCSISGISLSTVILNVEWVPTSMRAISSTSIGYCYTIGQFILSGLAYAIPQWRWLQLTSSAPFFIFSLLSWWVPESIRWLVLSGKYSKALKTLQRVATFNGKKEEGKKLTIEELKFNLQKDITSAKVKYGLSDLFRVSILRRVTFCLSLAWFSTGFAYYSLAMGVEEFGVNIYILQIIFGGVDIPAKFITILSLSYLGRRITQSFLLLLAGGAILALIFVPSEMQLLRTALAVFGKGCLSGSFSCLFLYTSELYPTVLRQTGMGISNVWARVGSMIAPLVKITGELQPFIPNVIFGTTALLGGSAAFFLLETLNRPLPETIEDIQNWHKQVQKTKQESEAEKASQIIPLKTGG
# [5] = test system: renal Oats; test: Plasma concentration and urinary excretion of 6-CF in rats; assay type: in vivo; conditions: rat; for Decrease of the renal clearance (CLr) of 6-CF: vs control, probenecid 100 mg/kg, EGCG 60 mg/kg, 2% D-malate
# Outline: (§1)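 Male Wistar/ST rats (7 weeks) were anesthetized with ethyl carbamate/α-chloralose, with femoral artery, vein and bladder catheters. 5% mannitol iv bolus 2.5 mL/kg, then 0.03 mL/min infusion. After 20 min, 6-CF 1 mg/kg iv bolus ± test compound 60 mg/kg, saline vehicle. Plasma sampled 1–60 min, urine 0–60 min; fluorescence read-out. AUC0–60 by trapezoidal rule; CLr = 60-min urinary amount/AUC0–60; mean ± SD, 6–8 rats.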
# [6] = Renal parameters; assay type: in vivo; conditions: rat; for BUN / Ccr: iv probenecid 100 mg/kg, EGCG 60 mg/kg or 2% D-malate; for Change in blood urea nitrogen (BUN) / Change in creatinine clearance (Ccr): vs control, Dunnett's test
# Outline: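 Anesthetized, catheterized male Wistar/ST rats on iv 5% mannitol (2.5 mL/kg bolus, 0.03 mL/min infusion; ± 2% D-malate) received 6-CF 1 mg/kg iv alone or with reference inhibitor 100 mg/kg or test compound 60 mg/kg. BUN measured with a colorimetric urea kit; plasma and urine creatinine by kit. Ccr = urinary creatinine excretion rate ÷ plasma creatinine. One-way ANOVA, Dunnett's test vs control.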
# [7] = target: T1, hOAT1; conditions: cited from earlier work
# [8] = test system: mouse Oat3; conditions: cited from earlier work
# [9] = Plasma concentration and urinary excretion of 6-CF in rats; assay type: in vivo; conditions: male, Wistar/ST, rat, iv, 1 mg/kg
# Outline: as §1
# [10] = target: T1, hOAT1; conditions: cited from earlier work; remark: listed apart in the source
# [11] = target: T2, hOAT3; conditions: cited from earlier work
# [12] = substrate: O=C(O)c1ccc(C(=O)O)c(-c2c3ccc(=O)cc-3oc3cc(O)ccc23)c1; test: 6-CF uptake by rOat1-expressing HEK293 cells; assay type: cell-based, rat; conditions: other: HEK293-rOat1, 2 min, 37 °C, pH 7.4, 1-100 μM 6-CF
# [13] = EGCG 60 mg/kg iv with 6-CF 1 mg/kg
# [14] = compound 100 μM, 6-CF 1 μM, 2 min, 37 °C, pH 7.4
molecule,measurement,setting,value
"O=C(O[C@@H]1Cc2c(O)cc(O)cc2O[C@@H]1c1cc(O)c(O)c(O)c1)c1cc(O)c(O)c(O)c1 [EGCG, (−)-epigallocatechin-3-gallate]",Type of inhibition,"[1]; hOAT1, Eadie-Hofstee plot",mixed-type inhibition
same,Type of inhibition,"[2]; hOAT3, Eadie-Hofstee plot",competitive inhibition
same,Type of inhibition,"[3]; rOat1, Eadie-Hofstee plot",competitive inhibition
same,Type of inhibition,"[4]; rOat3, Eadie-Hofstee plot",competitive inhibition
same,Increase of 6-CF AUC0–60,[5]; [13],~2.2 fold
same,Increase of the plasma concentration of 6-CF at 60 min,[5]; [13],~8 fold
same,Decrease of the renal clearance (CLr) of 6-CF,[5],~2.6 fold
same,BUN,[6],11.9 ± 1.3 mg/dL
same,Ccr,[6],2.58 ± 0.82 mL/min/kg
same,Change in blood urea nitrogen (BUN),[6],no significant change
same,Change in creatinine clearance (Ccr),[6],no significant change
Oc1cc(O)c2c(c1)O[C@H](c1ccc(O)c(O)c1)[C@H](O)C2 [epicatechin],Interaction with hOAT1,[7],did not interact
same,Inhibition of mouse Oat3,[8],inhibit
"CC[N+](CC)(CC)CC [TEA, tetraethylammonium]",Inhibition of hOAT1-mediated 6-CF uptake,[1]; [14],no effects
same,Inhibition of hOAT3-mediated 6-CF uptake,[2]; [14],no effects
same,Inhibition of rOat1-mediated 6-CF uptake,[3]; [14],no effects
same,Inhibition of rOat3-mediated 6-CF uptake,[4]; [14],no effects
Nc1ncnc2c1ncn2CCOCP(=O)(O)O [adefovir],"Inhibitory effect, OAT1 compared with OAT3 (human)","[1]; 100 μM, hOAT1 vs hOAT3 plot",higher for OAT1 than those for OAT3
same,"Inhibitory effect, OAT1 compared with OAT3 (rat)","[3]; 100 μM, rOat1 vs rOat3 plot",higher for OAT1 than those for OAT3
O.Oc1cc(O)c2c(c1)O[C@H](c1ccc(O)c(O)c1)[C@@H](O)C2 [catechin],Interaction with hOAT1,[7],did not interact
"O=C(O)c1ccc(C(=O)O)c(-c2c3ccc(=O)cc-3oc3cc(O)ccc23)c1 [6-CF, 6-carboxyfluorescein]",Vmax of 6-CF uptake,"[3]; HEK293-rOat1, 2 min, 37 °C, pH 7.4",131 ± 3 pmol/mg/2 min
same,Vmax of 6-CF uptake,"[4]; HEK293-rOat3, 2 min, 37 °C, pH 7.4",35.3 ± 1.3 pmol/mg/2 min
same,CL renal,[9]; plasma and urine,18.3 ± 6.8 mL/min/kg
same,AUC(0-t),[9]; plasma,573 ng·h/mL
same,Vmax of 6-CF transport,[10],125.1 ± 1.6 pmol/mg/2 min
same,Km,[10]; read-out: Km of 6-CF transport,6.94 ± 0.33 µM
same,Vmax of 6-CF transport,[11],70.0 ± 3.2 pmol/mg/2 min
same,Km,[11]; read-out: Km of 6-CF transport,38.4 ± 4.2 µM
O=C(O)C[C@@H](O)C(=O)O [D-malate],Decrease of the renal clearance (CLr) of 6-CF,[5],~4 fold
same,BUN,[6],11.4 ± 1.1 mg/dL
same,Ccr,[6],2.92 ± 0.66 mL/min/kg
same,Change in blood urea nitrogen (BUN),[6],no significant change
same,Change in creatinine clearance (Ccr),[6],no significant change
CCCCC[C@H](O)/C=C/[C@H]1[C@H](O)CC(=O)[C@@H]1C/C=C\CCCC(=O)O [prostaglandin E2],inhibition at 100 µM,[2],> 80%
same,inhibition at 100 µM,[4],> 80%
CCCN(CCC)S(=O)(=O)c1ccc(C(=O)O)cc1 [probenecid],inhibition at 100 µM,[2],> 80%
same,inhibition at 100 µM,[4],> 80%
same,Decrease of the renal clearance (CLr) of 6-CF,[5],~6 fold
same,BUN,[6],12.6 ± 0.7 mg/dL
same,Ccr,[6],2.51 ± 0.78 mL/min/kg
same,Change in blood urea nitrogen (BUN),[6],no significant change
same,Change in creatinine clearance (Ccr),[6],no significant change
O=C(O[C@@H]1Cc2c(O)cc(O)cc2O[C@@H]1c1ccc(O)c(O)c1)c1cc(O)c(O)c(O)c1 [epicatechin gallate],Inhibition of mouse Oat3,[8],inhibit
rOat1 (Rattus norvegicus) (protein) MAFNDLLKQVGGVGRFQLIQVTMVVAPLLLMASHNTLQNFTAAIPPHHCRPPANANLSKDGGLEAWLPLDKQGQPESCLRFTSPQWGPPFYNGTEANGTRVTEPCIDGWVYDNSTFPSTIVTEWNLVCSHRAFRQLAQSLYMVGVLLGAMVFGYLADRLGRRKVLILNYLQTAVSGTCAAYAPNYTVYCVFRLLSGMSLASIAINCMTLNVEWMPIHTRAYVGTLIGYVYSLGQFLLAGIAYAVPHWRHLQLVVSVPFFIAFIYSWFFIESARWYSSSGRLDLTLRALQRVARINGKQEEGAKLSIEVLRTSLQKELTLSKGQASAMELLRCPTLRHLFLCLSMLWFATSFAYYGLVMDLQGFGVSMYLIQVIFGAVDLPAKFVCFLVINSMGRRPAQMASLLLAGICILVNGIIPKSHTIIRTSLAVLGKGCLASSFNCIFLYTGELYPTVIRQTGLGMGSTMARVGSIVSPLVSMTAEFYPSMPLFIFGAVPVVASAVTALLPETLGQPLPDTVQDLKSRSRGKQNQQQQEQQKQMMPLQASTQEKNGL,Km,[12],6.68 ± 0.62 µM
